# Results reported in paper PMC5614685 (Biochemistry and Biophysics Reports, 2017).
# Read-outs that look alike come from different tables or passages of the source. Bridge positions count the residues as written; N and C are the ends. Ends that are not written are not given here. Peptide text beside a SMILES is read from it.
# T1: ActRIIB-Fc (Homo sapiens, UniProt Q13705)
# T1 sequence (Q13705 19-135): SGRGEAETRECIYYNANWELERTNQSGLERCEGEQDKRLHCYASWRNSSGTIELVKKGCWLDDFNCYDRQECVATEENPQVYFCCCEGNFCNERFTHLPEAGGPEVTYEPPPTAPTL
# T2: ActRIIB-Fc (extracellular domain of human ActRIIB, activin receptor type-2B, fused to human IgG-Fc) (human, UniProt Q13705 19-135)
# T2 sequence: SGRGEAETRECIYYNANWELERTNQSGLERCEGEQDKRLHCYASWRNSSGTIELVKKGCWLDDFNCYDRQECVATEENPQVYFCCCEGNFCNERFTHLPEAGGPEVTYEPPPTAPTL
# B1: BMP9: bone morphogenetic protein 9, R&D Systems (3209-BP) (protein, UniProt Q9UK05 320-429, looked up)
# Growth/differentiation factor …: SAGAGSHCQKTSLRVNFEDIGWDSWIIAPKEYEAYECKGGCFFPLADDVTPTKHAIVQTLVHLKFPTKVGKACCVPTKLSPISVLYKDDMGVPTLKYHYEGMSVAECGCR
# Assays:
# ActRIIB-Fc [1] = target: T1, ActRIIB-Fc; experiment: Plate ELISA, ligand binding of ActRIIB-Fc; conditions: ligand directly coated; HRP anti-human IgG Fc, chemiluminescence
# ActRIIA-Fc [2] = target: T3, ActRIIA-Fc (Homo sapiens, UniProt P27037); experiment: Plate ELISA, ligand binding of ActRIIA-Fc; conditions: ligand directly coated; HRP anti-human IgG Fc, chemiluminescence
# Procedure, shortened: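 Wells coated directly with each ligand overnight at 4 °C, then blocked with 0.5% BSA in PBS for 2 h at room temperature. ActRIIA-Fc added, then washed three times with PBST. Bound Fc protein detected with HRP goat anti-human IgG Fc (5000-fold dilution in 0.5% BSA/PBS) and a chemiluminescence reagent.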
# Target sequence in this assay (P27037 20-134 limits assumed): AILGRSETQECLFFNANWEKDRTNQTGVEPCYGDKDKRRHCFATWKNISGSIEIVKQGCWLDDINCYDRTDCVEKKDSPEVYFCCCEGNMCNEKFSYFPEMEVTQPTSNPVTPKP
# ActRIIB-Fc [3] = target: T1, ActRIIB-Fc; experiment: SPR binding assay, ActRIIB-Fc
# Procedure, shortened: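 ActRIIB-Fc immobilized on a CM5 chip by amine coupling to about 3000 RU in PBS/0.01% P20 at 22 °C. Peptide concentration series injected in PBS/0.01% P20/1% DMSO at 75 μL/min: 60 s contact, up to 60 s dissociation. Double-referenced data globally fitted to a 1:1 model for kon and koff, KD = koff/kon. For fast off-rates, KD from a steady-state 1:1 fit.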
# ActRIIA-Fc [4] = target: T3, ActRIIA-Fc; experiment: SPR binding assay, ActRIIA-Fc
# Procedure, shortened: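 ActRIIA-Fc amine-coupled to a CM5 chip to about 9000 RU in PBS/0.01% P20 at 22 °C. Peptide concentration series run in PBS/0.01% P20/1% DMSO at 75 μL/min: 60 s association, up to 60 s dissociation. Sensorgrams double-referenced and globally fitted to a 1:1 model, KD = koff/kon. For fast off-rates, KD taken from a 1:1 steady-state fit.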
# mice = conditions: injection to mice; ref Suragani et al. [9]; cited from earlier work
# [5] = target: T2, ActRIIB-Fc (extracellular domain of …); experiment: SPR
# ActRIIA-Fc [6] = target: ActRIIA-Fc (UniProt P27037); experiment: SPR
# ActRIIB-Fc/ActRIIA-Fc = conditions: ref [3]; cited from earlier work
# [7] = target: T2, ActRIIB-Fc (extracellular domain of …); experiment: SPR; remark: listed apart in the source
# Sequence of ActRIIA-Fc (UniProt P27037) (P27037 20-135): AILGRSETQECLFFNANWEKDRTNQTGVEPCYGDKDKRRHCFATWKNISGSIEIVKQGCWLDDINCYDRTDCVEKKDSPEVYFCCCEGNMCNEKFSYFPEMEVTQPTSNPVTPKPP
molecule,measurement,setting,value
"MSTN: recombinant mature human MSTN (myostatin), ActRIIB ligand","binding to ActRIIB-Fc (plate ELISA), in words",ActRIIB-Fc [1],"binds to activin A, MSTN, and GDF11 in a concentration-dependent manner"
same,"binding to ActRIIA-Fc (plate ELISA), in words",ActRIIA-Fc [2],but not MSTN
CC[C@H](C)[C@@H]1NC(=O)[C@H](CCCNC(=N)N)NC(=O)[C@H](CCCNC(=N)N)NC(=O)[C@H](C(C)C)NC(=O)[C@H](CO)NC(=O)[C@H]([C@@H](C)O)NC(=O)CNC(=O)[C@H](Cc2ccccc2)NC(=O)[C@@H](NC(=O)[C@@H](N)C(C)C)CSSC[C@@H](C(=O)N[C@H](C(=O)O)C(C)C)NC1=O [AR2mini] (H-VCFGTSVRRICV-OH; disulfide 2-11),koff,ActRIIB-Fc [3],> 0.1 s⁻¹
CC(C)C[C@@H]1NC(=O)[C@H]([C@@H](C)O)NC(=O)[C@H](CCCCN)NC(=O)[C@@H]2CCCN2C(=O)[C@H](Cc2c[nH]c3ccccc23)NC(=O)[C@@H](NC(=O)[C@H](CCCCN)NC(=O)[C@H](Cc2ccc(O)cc2)NC(=O)[C@@H](N)Cc2c[nH]cn2)CSSC[C@@H](C(=O)N[C@@H](Cc2c[nH]c3ccccc23)C(=O)N[C@@H](CC(N)=O)C(=O)N[C@@H](Cc2c[nH]cn2)C(=O)O)NC(=O)[C@H](CCCCN)NC(=O)[C@H](Cc2ccccc2)NC1=O [AR9] (H-HYKCWPKTLFKCWNH-OH; disulfide 4-12),Kd,ActRIIA-Fc [4],> 100 µM
same,koff,ActRIIB-Fc [3],0.049 s⁻¹
"activin A: ActRIIB ligand, purchased from R&D Systems (338-AC)","binding to ActRIIB-Fc (plate ELISA), in words",ActRIIB-Fc [1],"binds to activin A, MSTN, and GDF11 in a concentration-dependent manner"
same,"binding to ActRIIA-Fc (plate ELISA), in words",ActRIIA-Fc [2],binds to activin A and GDF11
"GDF11: growth differentiation factor 11, R&D Systems (1958-GD)","binding to ActRIIB-Fc (plate ELISA), in words",ActRIIB-Fc [1],"binds to activin A, MSTN, and GDF11 in a concentration-dependent manner"
same,"anemia, in words",mice,causes anemia
same,"binding to ActRIIA-Fc (plate ELISA), in words",ActRIIA-Fc [2],binds to activin A and GDF11
C[C@@H]1NC(=O)[C@H](CCCNC(=N)N)NC(=O)[C@H]([C@@H](C)O)NC(=O)[C@@H](NC(=O)[C@H](CCC(N)=O)NC(=O)[C@H](Cc2ccccc2)NC(=O)[C@@H]2CCCN2)CSSC[C@@H](C(=O)N[C@H](C(=O)N[C@@H](CCCCN)C(=O)N[C@@H](CO)C(=O)O)[C@@H](C)O)NC(=O)[C@H](Cc2ccc(O)cc2)NC(=O)[C@H](Cc2ccc(O)cc2)NC(=O)[C@H](Cc2c[nH]c3ccccc23)NC(=O)CNC(=O)[C@H](CC(=O)O)NC(=O)[C@H](CCCNC(=N)N)NC1=O [AR8] (H-PFQCTRARDGWYYCTKS-OH; disulfide 4-14),koff,ActRIIB-Fc [3],> 0.1 s⁻¹
HYKCWPKTLFKCWNH-OH (disulfide 4-12 (inferred)) [AR9],Kd,[5],0.86 µM
VCFGTSVRRICV-OH (disulfide 2-11 (inferred)) [AR2mini],Kd,[5],1.8 µM
same,Kd,ActRIIA-Fc [6],19 µM
VCDGTSVPRICV-OH (disulfide 2-11 (inferred)) [AR2mut],Kd,[5],> 100 µM
B1,"PPI with ActRIIB-Fc/ActRIIA-Fc, in words",ActRIIB-Fc/ActRIIA-Fc,have been previously reported
PFQCTRARDGWYYCTKS-OH (disulfide 4-14 (inferred)) [AR8],Kd,ActRIIA-Fc [6],18 µM
same,Kd,[7],3.6 µM
